# What was measured:
# [1] = molecular target: Collagenase 3 (Homo sapiens, UniProt P45452); assay: Inhibition of human recombinant MMP13
# Outline: (§1)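 Enzyme potency is expressed as IC50 in nM, reported as average ± SD.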
# [2] = molecular target: 72 kDa type IV collagenase (Homo sapiens, UniProt P08253); assay: Inhibition of human recombinant MMP2; outline: as §1
# [3] = molecular target: T1, Disintegrin and metalloproteinase domain-containing protein 17 (Homo sapiens, UniProt P78536); assay: Inhibition of human TACE in human whole blood
# T1 sequence (P78536 whole entry, the tested form may be a part): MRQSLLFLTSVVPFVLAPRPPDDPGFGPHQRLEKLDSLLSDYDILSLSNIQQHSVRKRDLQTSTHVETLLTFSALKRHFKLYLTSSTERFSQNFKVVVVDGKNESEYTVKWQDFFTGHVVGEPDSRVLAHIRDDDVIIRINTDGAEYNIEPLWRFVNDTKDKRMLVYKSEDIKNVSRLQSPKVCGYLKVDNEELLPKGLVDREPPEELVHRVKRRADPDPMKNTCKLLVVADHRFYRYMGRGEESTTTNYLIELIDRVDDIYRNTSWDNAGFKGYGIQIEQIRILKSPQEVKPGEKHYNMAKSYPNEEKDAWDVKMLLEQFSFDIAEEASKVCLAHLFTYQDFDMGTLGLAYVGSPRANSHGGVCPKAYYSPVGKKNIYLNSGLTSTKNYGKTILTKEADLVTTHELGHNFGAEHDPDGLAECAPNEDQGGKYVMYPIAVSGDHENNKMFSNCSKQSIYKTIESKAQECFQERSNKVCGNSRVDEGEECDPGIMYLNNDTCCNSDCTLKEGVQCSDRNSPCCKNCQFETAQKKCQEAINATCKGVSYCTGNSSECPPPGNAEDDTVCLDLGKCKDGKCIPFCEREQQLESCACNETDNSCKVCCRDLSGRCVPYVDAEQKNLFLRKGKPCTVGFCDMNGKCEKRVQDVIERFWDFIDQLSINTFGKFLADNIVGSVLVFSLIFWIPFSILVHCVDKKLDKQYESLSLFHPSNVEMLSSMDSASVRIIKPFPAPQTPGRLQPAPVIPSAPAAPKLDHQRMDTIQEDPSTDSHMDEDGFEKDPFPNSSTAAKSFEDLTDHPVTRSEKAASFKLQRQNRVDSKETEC
# [4] = organism: Homo sapiens; assay: Selectivity for TACE over MMP13
# [5] = molecular target: T1, Disintegrin and metalloproteinase domain-containing protein 17; assay: Inhibition of human TACE expressed in CHO cells by FRET assay; type: cell-based
# [6] = molecular target: Matrix metalloproteinase-14 (Homo sapiens, UniProt P50281); assay: Inhibition of human recombinant MMP14
# [7] = system: Mus musculus; assay: Inhibition of LPS-induced TNFalpha production in BALB/CJ mouse at 25 mg/kg, po after 90 mins; type: functional; details: 1.5 h
# [8] = organism: Homo sapiens; assay: Selectivity for TACE over MMP2
# 72 kDa type IV collagenase, sequence (P08253 whole entry, the tested form may be a part): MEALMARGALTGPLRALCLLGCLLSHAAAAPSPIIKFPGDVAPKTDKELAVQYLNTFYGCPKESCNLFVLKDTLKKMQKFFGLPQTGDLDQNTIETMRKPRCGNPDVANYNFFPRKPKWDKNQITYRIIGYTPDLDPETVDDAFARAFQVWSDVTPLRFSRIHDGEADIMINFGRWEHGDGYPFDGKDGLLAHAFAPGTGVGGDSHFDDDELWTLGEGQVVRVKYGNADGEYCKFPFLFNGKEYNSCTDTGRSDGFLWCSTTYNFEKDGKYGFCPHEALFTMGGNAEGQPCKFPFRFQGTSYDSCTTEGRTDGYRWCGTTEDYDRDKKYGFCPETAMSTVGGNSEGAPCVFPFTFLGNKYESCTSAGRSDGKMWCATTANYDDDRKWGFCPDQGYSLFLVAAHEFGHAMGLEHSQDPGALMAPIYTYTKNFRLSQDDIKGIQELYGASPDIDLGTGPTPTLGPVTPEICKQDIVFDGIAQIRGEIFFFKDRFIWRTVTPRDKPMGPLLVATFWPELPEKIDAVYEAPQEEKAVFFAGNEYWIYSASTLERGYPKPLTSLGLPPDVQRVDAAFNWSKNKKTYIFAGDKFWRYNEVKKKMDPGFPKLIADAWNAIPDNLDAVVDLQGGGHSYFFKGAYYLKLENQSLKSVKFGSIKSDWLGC
IC50 [1],IC50 [2],IC50 [3],Selectivity ratio [4],IC50 [5],IC50 [6],Selectivity ratio [8],Compound,inhibition in vivo at 25 mg/kg [7]
584 nM,46 nM,4800 nM,499,2.5 nM,1000 nM,–,CC#CCNc1ccc(S(=O)(=O)CC2(C(=O)NO)CCN(C(=O)c3ccccc3C)CC2)cc1,–
772 nM,216 nM,6400 nM,> 750,< 1 nM,3620 nM,–,CC#CCNc1ccc(S(=O)(=O)CC2(C(=O)NO)CCN(C(=O)N(CC)CC)CC2)cc1,–
2080 nM,97 nM,5000 nM,–,2 nM,–,–,CC#CCNc1ccc(S(=O)(=O)CC2(C(=O)NO)CCN(S(=O)(=O)C(C)C)CC2)cc1,–
–,120 nM,16000 nM,> 400,1.6 nM,2370 nM,–,CC#CCNc1ccc(S(=O)(=O)CC2(C(=O)NO)CCN(C(=O)OC(C)(C)C)CC2)cc1,–
6880 nM,1530 nM,7200 nM,–,6.4 nM,4320 nM,–,CC#CCNc1ccc(S(=O)(=O)CC2(C(=O)NO)CCN(Cc3ccncc3)CC2)cc1,–
–,–,300 nM,–,–,–,–,CC#CCOc1ccc(S(=O)(=O)N2CCSC(C)(C)[C@@H]2C(=O)NO)cc1,–
3200 nM,513 nM,3600 nM,–,2.3 nM,4890 nM,–,CC#CCNc1ccc(S(=O)(=O)CC2(C(=O)NO)CCN(C(=O)C(C)C)CC2)cc1,72%
2480 nM,1310 nM,4900 nM,–,3.5 nM,7050 nM,–,CC#CCNc1ccc(S(=O)(=O)CC2(C(=O)NO)CCN(C(=O)C(C)CC)CC2)cc1 (stereo not given),–
–,–,–,–,64.5 nM,–,–,CC#CCNc1ccc(S(=O)(=O)CC2(C(=O)NO)CCNCC2)cc1,–
135 nM,–,14000 nM,–,2 nM,–,–,CC#CCOc1ccc(S(=O)(=O)CC2(C(=O)NO)CCN(C(=O)OC(C)(C)C)CC2)cc1,–
12000 nM,> 1670 nM,> 50000 nM,–,27 nM,–,–,CC#CC(C)(C)Oc1ccc(S(=O)(=O)CC2(C(=O)NO)CCN(S(=O)(=O)C(C)C)CC2)cc1,–
1040 nM,334 nM,25000 nM,–,10 nM,–,–,CC(C)(C)OC(=O)N1CCC(CS(=O)(=O)c2ccc(NCC#CCO)cc2)(C(=O)NO)CC1,–
157 nM,280 nM,1500 nM,52,3 nM,3640 nM,93,CC#CCOc1ccc(S(=O)(=O)CC2(C(=O)NO)CCN(S(=O)(=O)C(C)C)CC2)cc1,–
1600 nM,–,> 50000 nM,–,3.3 nM,–,–,CC#CCN(C)c1ccc(S(=O)(=O)CC2(C(=O)NO)CCN(C(=O)OC(C)(C)C)CC2)cc1,–
2910 nM,4180 nM,31000 nM,720,4 nM,–,1000,CC#CC(C)Oc1ccc(S(=O)(=O)CC2(C(=O)NO)CCN(S(=O)(=O)C(C)C)CC2)cc1 (stereo not given),–

Compound,IC50 [1],IC50 [2],IC50 [3],Selectivity ratio [4],IC50 [5],IC50 [6],Selectivity ratio [8],inhibition in vivo at 25 mg/kg [7]
CC#CCNc1ccc(S(=O)(=O)N2CCSC(C)(C)[C@@H]2C(=O)NO)cc1,30 nM,56 nM,3500 nM,–,2.3 nM,–,–,–

# Reference: ChEMBL document CHEMBL1149647, “Structure-based design of TACE selective inhibitors: manipulations in the S1'-S3' pocket” (Bioorg Med Chem, 2007)
